Test results: ChEMBL document CHEMBL4118269 (J Med Chem, 2018)
Converted amounts (≈) assume the structure as drawn.

What was measured:
[1] = target: T1, Lanosterol 14-alpha demethylase (Candida albicans (strain SC5314 / ATCC MYA-2876) (Yeast), UniProt P10613); assay: Inhibition of Candida albicans CYP51 assessed as reduction in [3-3H]lanosterol 14alpha-demethylation at 0.75 uM preincubated for 60 secs followed by NADPH addition measured after 60 mins by RP-HPLC analysis relative to control; settings: 1 h
Outline: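 C. albicans CYP51 expressed in E. coli and purified, 0.5 μM, with 1.0 μM rat NADPH-P450 reductase, dilauroylphosphatidylcholine and isocitrate dehydrogenase/isocitrate regeneration in 50 mM potassium phosphate pH 7.2, 10% glycerol, 0.1% Triton X-100. Substrate 25 μM final; inhibitor:enzyme:substrate 1.5:1:50. 37 °C, started with 100 μM NADPH. Sterols extracted with EtOAc, radio-HPLC. Triplicate, mean ± SD.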

[2] = target: Lanosterol 14-alpha demethylase (Aspergillus) (UniProt B8NUK6+Q9P8R0+G4WW85); assay: Inhibition of Aspergillus fumigatus CYP51 assessed as reduction in [3-3H]eburicol 14alpha-demethylation at 0.75 uM preincubated for 60 secs followed by NADPH addition measured after 60 mins by RP-HPLC analysis relative to control
Outline: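 E. coli-expressed, purified CYP51 (0.5 μM) with rat NADPH-P450 reductase (1.0 μM), 100 μM dilauroylphosphatidylcholine, isocitrate dehydrogenase/isocitrate NADPH regeneration, in 50 mM K phosphate pH 7.2 with 10% glycerol and 0.1% Triton X-100. [3-3H]eburicol 25 μM final, inhibitor 0.75 μM final (1.5:1:50 inhibitor:enzyme:substrate), 37 °C. Started with 100 μM NADPH, 60 min, EtOAc extraction, radio-HPLC. Percent inhibition, triplicate, mean ± SD.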

[3] = target: T1, Lanosterol 14-alpha demethylase; assay: Binding affinity to Candida albicans CYP51 by spectral titration method; settings: read-out: Kd(app)
Outline: (§1)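 Purified CYP51 at 0.5 μM in 5 cm path cuvettes, titrated from 0.2 mM DMSO stocks over 0.1–0.8 μM ligand. Kd obtained by fitting to the quadratic tight-binding equation using total ligand and enzyme concentrations.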

[4] = target: T2, Lanosterol 14-alpha demethylase (Aspergillus, UniProt B8NUK6+G4WW85+Q9P8R0); assay: Binding affinity to Aspergillus fumigatus CYP51 by spectral titration method; settings: read-out: Kd(app)
T2 sequence (B8NUK6 whole entry): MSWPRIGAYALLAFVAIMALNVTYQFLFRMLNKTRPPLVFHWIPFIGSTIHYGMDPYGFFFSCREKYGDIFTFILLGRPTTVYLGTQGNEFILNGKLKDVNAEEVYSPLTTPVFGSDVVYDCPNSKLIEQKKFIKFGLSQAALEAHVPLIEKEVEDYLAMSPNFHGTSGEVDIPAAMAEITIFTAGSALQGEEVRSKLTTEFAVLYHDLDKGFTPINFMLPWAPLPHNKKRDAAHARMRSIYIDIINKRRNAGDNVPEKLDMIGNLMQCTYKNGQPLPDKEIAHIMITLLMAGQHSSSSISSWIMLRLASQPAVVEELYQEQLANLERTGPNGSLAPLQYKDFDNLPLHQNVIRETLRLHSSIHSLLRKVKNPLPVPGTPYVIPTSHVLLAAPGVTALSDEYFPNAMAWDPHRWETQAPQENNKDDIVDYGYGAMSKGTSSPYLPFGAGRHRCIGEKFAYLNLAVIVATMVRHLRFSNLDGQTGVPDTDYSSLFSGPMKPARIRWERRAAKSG
T2 sequence (Q9P8R0 whole entry): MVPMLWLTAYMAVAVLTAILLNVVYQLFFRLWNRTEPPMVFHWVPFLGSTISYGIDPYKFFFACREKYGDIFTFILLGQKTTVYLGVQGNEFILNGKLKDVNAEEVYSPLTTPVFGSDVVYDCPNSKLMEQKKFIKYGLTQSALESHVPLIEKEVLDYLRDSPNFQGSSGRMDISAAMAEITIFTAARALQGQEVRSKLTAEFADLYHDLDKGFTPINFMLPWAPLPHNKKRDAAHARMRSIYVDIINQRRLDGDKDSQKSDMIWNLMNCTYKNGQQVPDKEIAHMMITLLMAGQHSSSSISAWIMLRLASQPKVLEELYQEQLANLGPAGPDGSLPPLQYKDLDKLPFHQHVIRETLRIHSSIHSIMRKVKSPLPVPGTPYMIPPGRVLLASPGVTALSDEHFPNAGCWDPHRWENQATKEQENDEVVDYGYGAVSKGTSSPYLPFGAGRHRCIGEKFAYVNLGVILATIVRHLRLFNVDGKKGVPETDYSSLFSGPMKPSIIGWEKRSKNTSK
T2 sequence (G4WW85 whole entry): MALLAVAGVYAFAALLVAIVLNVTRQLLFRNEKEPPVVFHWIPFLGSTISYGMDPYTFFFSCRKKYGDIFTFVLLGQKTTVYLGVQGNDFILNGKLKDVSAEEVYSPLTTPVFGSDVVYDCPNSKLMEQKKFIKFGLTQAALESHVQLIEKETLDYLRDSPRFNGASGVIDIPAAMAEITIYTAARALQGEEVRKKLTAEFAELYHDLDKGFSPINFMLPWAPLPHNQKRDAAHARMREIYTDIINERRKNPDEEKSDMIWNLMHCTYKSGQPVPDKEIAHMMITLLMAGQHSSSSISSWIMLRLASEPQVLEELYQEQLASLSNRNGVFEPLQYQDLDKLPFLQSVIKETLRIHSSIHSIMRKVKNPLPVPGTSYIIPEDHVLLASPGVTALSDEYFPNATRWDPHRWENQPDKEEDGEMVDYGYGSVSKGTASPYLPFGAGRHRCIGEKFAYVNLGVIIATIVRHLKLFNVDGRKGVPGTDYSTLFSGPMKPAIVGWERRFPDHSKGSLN
Outline: as §1, with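 “ligand. Type II red shift of the Soret band (417 to 424 nm) followed as ΔA (Amax−Amin) in difference spectra.” for “ligand.”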

[5] = target: T1, Lanosterol 14-alpha demethylase; assay: Potency index, ratio of VNI Kd(app) to compound Kd(app) for Candida albicans CYP51
[6] = Lipophilicity, log P of the compound; type: physicochemical; settings: octanol/water
[7] = Half life in human liver microsomes at 1 uM preincubated for 5 mins followed by NADPH addition measured up to 45 mins by LC-MS/MS analysis; type: ADME, microsome; settings: 0.75 h
Outline: (§2)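 Pooled liver microsomes (0.5 mg/mL; male CD-1 mouse, male Sprague Dawley rat, or mixed-gender human) with 1 μM compound in 100 mM potassium phosphate pH 7.4, 3 mM MgCl2, 37 °C with shaking. 5 min preincubation, then 1 mM NADPH. Aliquots at 0, 3, 7, 15, 25, 45 min quenched in cold CH3CN with carbamazepine internal standard, then LC/MS/MS. Triplicate; T1/2 = ln2/k from the slope of ln % remaining versus time.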

[8] = Half life in Sprague-Dawley rat liver microsomes at 1 uM preincubated for 5 mins followed by NADPH addition measured up to 45 mins by LC-MS/MS analysis; type: ADME, microsome; settings: 0.75 h; outline: as §2
[9] = Half life in CD-1 mouse liver microsomes at 1 uM preincubated for 5 mins followed by NADPH addition measured up to 45 mins by LC-MS/MS analysis; type: ADME, microsome; settings: 0.75 h; outline: as §2
Aspergillus fumigatus [10] = assay: Antifungal activity against Aspergillus fumigatus 1022 after 48 hrs by CLSI M38-A2 protocol based assay; type: functional; settings: Aspergillus fumigatus, 1022, 48 h; read-out: MIC100
Aspergillus fumigatus [11] = assay: Antifungal activity against Aspergillus fumigatus 32820 after 48 hrs by CLSI M38-A2 protocol based assay; type: functional; settings: Aspergillus fumigatus, 32820, 48 h; read-out: MIC100
Aspergillus fumigatus [12] = assay: Antifungal activity against Aspergillus fumigatus MYA626 after 48 hrs by CLSI M38-A2 protocol based assay; type: functional; settings: MYA626, 48 h, read-out: MIC100
in vitro [13] = settings: human, liver microsomes
in vitro [14] = settings: human, liver microsomes; remark: listed apart in the source
in vitro [15] = settings: Sprague-Dawley, rat, liver microsomes
in vitro [16] = settings: Sprague-Dawley, rat, liver microsomes; remark: listed apart in the source
in vitro [17] = settings: CD-1, mouse, liver microsomes
in vitro [18] = settings: CD-1, mouse, liver microsomes; remark: listed apart in the source
Aspergillus fumigatus [19] = assay: Antifungal activity against Aspergillus fumigatus after 48 hrs

T1 sequence (P10613 whole entry): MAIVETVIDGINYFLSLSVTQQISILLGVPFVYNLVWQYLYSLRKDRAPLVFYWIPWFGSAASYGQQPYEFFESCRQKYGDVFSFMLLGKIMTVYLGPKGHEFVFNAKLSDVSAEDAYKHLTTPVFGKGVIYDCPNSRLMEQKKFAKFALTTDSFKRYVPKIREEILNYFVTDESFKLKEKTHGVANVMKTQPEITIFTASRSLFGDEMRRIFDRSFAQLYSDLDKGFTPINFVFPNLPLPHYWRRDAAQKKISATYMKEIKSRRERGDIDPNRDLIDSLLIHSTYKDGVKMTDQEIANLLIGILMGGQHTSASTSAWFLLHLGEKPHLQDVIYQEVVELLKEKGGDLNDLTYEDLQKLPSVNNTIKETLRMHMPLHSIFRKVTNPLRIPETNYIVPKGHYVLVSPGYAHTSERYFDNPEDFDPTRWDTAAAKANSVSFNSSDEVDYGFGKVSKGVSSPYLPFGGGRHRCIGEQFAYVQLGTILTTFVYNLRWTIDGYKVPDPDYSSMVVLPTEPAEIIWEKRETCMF

## CC[C@@H]([C@H](C)O)n1ncn(-c2ccc(N3CCN(c4ccc(OC[C@@H]5CO[C@@](Cn6cncn6)(c6ccc(F)cc6F)C5)cc4)CC3)cc2)c1=O [POSACONAZOLE]
[1]
  inhibition at 0.75 µM: 98%
[2]
  inhibition: 93%
[3]
  Kd: 81 nM
[4]
  Kd: 131 nM
[5]
  Ratio: 3.5

## O=C(N[C@@H](Cn1ccnc1)c1ccc(Cl)cc1Cl)c1ccc(-c2nnc(-c3ccc(C(F)(F)F)c(F)c3)o2)cc1
[1]
  inhibition at 0.75 µM: 89%
[2]
  inhibition: 65%
[6]
  logP: 5.65
[4]
  Kd: 55 nM
[7]
  t1/2: 3.43 h
[8]
  t1/2: 1.28 h
[9]
  t1/2: 1.53 h
Aspergillus fumigatus [10]
  MIC: 0.19 µg/mL (≈ 0.322 µM)
Aspergillus fumigatus [11]
  MIC: 0.09 µg/mL (≈ 0.152 µM)
Aspergillus fumigatus [12]
  MIC: 0.39 µg/mL (≈ 0.661 µM)
In vitro [13]
  CLint scaled at 0.75 h, 1 µM: 6.06 mL/min/kg
In vitro [14]
  CLhep predicted at 0.75 h, 1 µM: 4.07 mL/min/kg
In vitro [15]
  CLint scaled at 0.75 h, 1 µM: 36 mL/min/kg
In vitro [16]
  CLhep predicted at 0.75 h, 1 µM: 24 mL/min/kg
In vitro [17]
  CLint scaled at 0.75 h, 1 µM: 60 mL/min/kg
In vitro [18]
  CLhep predicted at 0.75 h, 1 µM: 36 mL/min/kg

## O=C(N[C@@H](Cn1ccnc1)c1ccc(Cl)cc1Cl)c1ccc(-c2nnc(-c3cc(F)cc(-c4ncncc4F)c3)o2)cc1
[1]
  inhibition at 0.75 µM: 92%
[2]
  inhibition: 57%
[6]
  logP: 5.05
[4]
  Kd: 132 nM
[7]
  t1/2: 1.4 h
[9]
  t1/2: 0.867 h
Aspergillus fumigatus [10]
  MIC: 0.48 µg/mL (≈ 0.776 µM)
Aspergillus fumigatus [11]
  MIC: 0.19 µg/mL (≈ 0.307 µM)
Aspergillus fumigatus [12]
  MIC: 0.78 µg/mL (≈ 1.26 µM)
In vitro [13]
  CLint scaled at 0.75 h, 1 µM: 14.9 mL/min/kg
In vitro [14]
  CLhep predicted at 0.75 h, 1 µM: 8.37 mL/min/kg
In vitro [15]
  CLint scaled at 0.75 h, 1 µM: 27 mL/min/kg
In vitro [16]
  CLhep predicted at 0.75 h, 1 µM: 19.5 mL/min/kg
In vitro [17]
  CLint scaled at 0.75 h, 1 µM: 104 mL/min/kg
In vitro [18]
  CLhep predicted at 0.75 h, 1 µM: 48.3 mL/min/kg

## O=C(N[C@@H](Cn1ccnc1)c1ccc(Cl)cc1Cl)c1ccc(-c2nnc(-c3ccc(OCC(F)(F)F)cc3F)o2)cc1
[1]
  inhibition at 0.75 µM: 94%
[2]
  inhibition: 82%
[6]
  logP: 5.58
[4]
  Kd: 20 nM
[7]
  t1/2: 1.27 h
[9]
  t1/2: 1.03 h
Aspergillus fumigatus [10]
  MIC: 0.19 µg/mL (≈ 0.306 µM)
Aspergillus fumigatus [11]
  MIC: 0.06 µg/mL (≈ 0.0967 µM)
Aspergillus fumigatus [12]
  MIC: 0.39 µg/mL (≈ 0.629 µM)
In vitro [13]
  CLint scaled at 0.75 h, 1 µM: 16.5 mL/min/kg
In vitro [14]
  CLhep predicted at 0.75 h, 1 µM: 9.24 mL/min/kg
In vitro [15]
  CLint scaled at 0.75 h, 1 µM: 64 mL/min/kg
In vitro [16]
  CLhep predicted at 0.75 h, 1 µM: 34 mL/min/kg
In vitro [17]
  CLint scaled at 0.75 h, 1 µM: 88 mL/min/kg
In vitro [18]
  CLhep predicted at 0.75 h, 1 µM: 44 mL/min/kg

## O=C(N[C@@H](Cn1ccnc1)c1ccc(Cl)cc1Cl)c1ccc(-c2nnc(-c3ccccc3)o2)cc1
[1]
  inhibition at 0.75 µM: 20%
[2]
  inhibition: 24%
[6]
  logP: 4.57
[4]
  Kd: 203 nM
[7]
  t1/2: 2.5 h
[8]
  t1/2: 1.77 h
[9]
  t1/2: 1.03 h
Aspergillus fumigatus [10]
  MIC: 0.48 µg/mL (≈ 0.952 µM)
Aspergillus fumigatus [11]
  MIC: 0.08 µg/mL (≈ 0.159 µM)
In vitro [13]
  CLint scaled at 0.75 h, 1 µM: 8.31 mL/min/kg
In vitro [14]
  CLhep predicted at 0.75 h, 1 µM: 5.95 mL/min/kg
In vitro [15]
  CLint scaled at 0.75 h, 1 µM: 26.4 mL/min/kg
In vitro [16]
  CLhep predicted at 0.75 h, 1 µM: 19.2 mL/min/kg
In vitro [17]
  CLint scaled at 0.75 h, 1 µM: 87 mL/min/kg
In vitro [18]
  CLhep predicted at 0.75 h, 1 µM: 44 mL/min/kg
Aspergillus fumigatus [19]
  MIC: 0.5 µg/mL (≈ 0.991 µM)

## C[C@@H](c1ncncc1F)[C@](O)(Cn1cncn1)c1ccc(F)cc1F [VORICONAZOLE]
[4]
  Kd: 56 nM
Aspergillus fumigatus [19]
  MIC: 0.7 µg/mL (≈ 2 µM)

## O=C(N[C@@H](Cn1ccnc1)c1ccc(Cl)cc1Cl)c1ccc(-c2nnc(-c3ccc(F)c(F)c3)o2)cc1
[2]
  inhibition: 58%
[6]
  logP: 4.88
[4]
  Kd: 57 nM
[7]
  t1/2: 2.77 h
[8]
  t1/2: 1.52 h
[9]
  t1/2: 1.63 h
Aspergillus fumigatus [10]
  MIC: 0.29 µg/mL (≈ 0.537 µM)
Aspergillus fumigatus [11]
  MIC: 0.08 µg/mL (≈ 0.148 µM)
Aspergillus fumigatus [12]
  MIC: 0.78 µg/mL (≈ 1.44 µM)
In vitro [13]
  CLint scaled at 0.75 h, 1 µM: 7.53 mL/min/kg
In vitro [14]
  CLhep predicted at 0.75 h, 1 µM: 5.54 mL/min/kg
In vitro [15]
  CLint scaled at 0.75 h, 1 µM: 31 mL/min/kg
In vitro [16]
  CLhep predicted at 0.75 h, 1 µM: 21 mL/min/kg
In vitro [17]
  CLint scaled at 0.75 h, 1 µM: 55 mL/min/kg
In vitro [18]
  CLhep predicted at 0.75 h, 1 µM: 34 mL/min/kg
